From ChEMBL document CHEMBL3120099, “Novel S1P(1) receptor agonists--part 2: from bicyclo[3.1.0]hexane-fused thiophenes to isobutyl substituted thiophenes” (J Med Chem, 2014)
pEC50: −log10 of the molar value. Active and inactive are the calls of the source. No cut-off for these calls is given here.

Assays:
[1] = target: Sphingosine 1-phosphate receptor 1 (Homo sapiens, UniProt P21453); experiment: Agonist activity at human recombinant S1P1 receptor expressed in CHO cells assessed as membrane-bound 35S-GTPgammaS incubated 30 mins prior to substrate addition measured after 1 hr by topcount scintillation counting analysis; assay type: functional, cell-based
Rattus norvegicus [2] = experiment: Lymphopenic activity in Wistar rat assessed as reduction in blood lymphocyte count at 10 mg/kg, po after 144 hrs; assay type: functional; design: scale not given: the % may be the effect or the level left
Procedure, shortened: (§1)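 Normotensive male Wistar rats given 1–10 mg/kg by gavage in 5% DMSO/7.5% succinylated gelatin. Blood taken before and 3, 6 and 24 h after dosing, with later times for some compounds. Lymphocytes counted by hematology analyzer. % LC change calculated per animal relative to the predose value (=100%). Mean ± SEM.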

Rattus norvegicus [3] = experiment: Lymphopenic activity in Wistar rat assessed as reduction in blood lymphocyte count at 10 mg/kg, po after 24 hrs; assay type: functional; procedure, shortened: as §1
Rattus norvegicus [4] = experiment: Lymphopenic activity in Wistar rat assessed as reduction in blood lymphocyte count at 10 mg/kg, po after 72 hrs; assay type: functional; design: scale not given: the % may be the effect or the level left; procedure, shortened: as §1
Rattus norvegicus [5] = experiment: Lymphopenic activity in Wistar rat assessed as reduction in blood lymphocyte count at 10 mg/kg, po after 6 hrs; assay type: functional; design: scale not given: the % may be the effect or the level left; procedure, shortened: as §1
[6] = target: Sphingosine 1-phosphate receptor 3 (Homo sapiens, UniProt Q99500); experiment: Agonist activity at human recombinant S1P3 receptor expressed in CHO cells assessed as membrane-bound 35S-GTPgammaS incubated 30 mins prior to substrate addition measured after 1 hr by topcount scintillation counting analysis; assay type: functional, cell-based
Rattus norvegicus [7] = experiment: Lymphopenic activity in Wistar rat assessed as reduction in blood lymphocyte count at 10 mg/kg, po after 3 hrs; assay type: functional; design: scale not given: the % may be the effect or the level left; procedure, shortened: as §1
Rattus norvegicus [8] = experiment: Lymphopenic activity in Wistar rat assessed as reduction in blood lymphocyte count at 3 mg/kg, po after 6 hrs; assay type: functional; design: scale not given: the % may be the effect or the level left; procedure, shortened: as §1
Rattus norvegicus [9] = experiment: Lymphopenic activity in Wistar rat assessed as reduction in blood lymphocyte count at 3 mg/kg, po after 3 hrs; assay type: functional; design: scale not given: the % may be the effect or the level left; procedure, shortened: as §1
Rattus norvegicus [10] = experiment: Lymphopenic activity in Wistar rat assessed as reduction in blood lymphocyte count at 3 mg/kg, po after 24 hrs; assay type: functional; design: scale not given: the % may be the effect or the level left; procedure, shortened: as §1
[11] = Plasma concentration in Wistar rat at 10 mg/kg, po after 6 hrs; assay type: ADME, organism-based; design: dose 10 mg/kg, route oral
[12] = Plasma concentration in Wistar rat at 10 mg/kg, po after 3 hrs; assay type: ADME, organism-based; design: dose 10 mg/kg, route oral
Rattus norvegicus [13] = experiment: Lymphopenic activity in po dosed Wistar rat assessed as reduction in blood lymphocyte count; assay type: functional, organism-based; procedure, shortened: as §1
[14] = Plasma concentration in Wistar rat at 10 mg/kg, po after 24 hrs; assay type: ADME, organism-based; design: dose 10 mg/kg, route oral
[15] = Intrinsic clearance in Wistar rat liver microsomes at 1 uM by LC-MS/MS analysis; assay type: ADME; conditions: read-out: CLH
Procedure, shortened: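 Pooled male Wistar rat liver microsomes at 0.5 mg/mL protein. Compound at 1 µM, 37 °C, DMSO ≤0.1%. Started with NADPH-regenerating system (NADP, glucose 6-phosphate, MgCl2, G6PDH, pH 7.4 phosphate). Quenched with ice-cold methanol at times up to 15 min, then LC-MS-MS.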

Rattus norvegicus [16] = experiment: Clearance in Wistar rat at 1 mg/kg, iv; assay type: ADME, organism-based; design: dose 1 mg/kg, route intravenous; conditions: in vivo
Procedure, shortened: (§2)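 Male Wistar rats (~250 g), jugular vein and carotid artery catheters implanted 2 days before dosing under isoflurane with buprenorphine analgesia. 1 mg/kg given as a 5 min jugular infusion in aqueous mixed micellar vehicle (phospholipids, bile acids). Serial EDTA blood sampling up to 24 h. Plasma analysed by LC-MS-MS after methanol precipitation. Noncompartmental analysis.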

[17] = Half life in Wistar rat at 1 mg/kg, iv; assay type: ADME, organism-based; design: dose 1 mg/kg, route intravenous; conditions: in vivo; procedure, shortened: as §2
[18] = Oral bioavailability in Wistar rat at 10 mg/kg; assay type: ADME, organism-based; conditions: in vivo
Procedure, shortened: (§3)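 Male Wistar rats (~250 g), 10 mg/kg by gavage as a DMSO solution added to 7.5% succinylated gelatin in water (5% DMSO final). Sublingual blood under light isoflurane predose and at 0.5, 1, 2, 3, 4, 6, 8, 24 h into EDTA. Plasma LC-MS-MS after methanol precipitation. Noncompartmental parameters. Bioavailability referenced to 1 mg/kg iv.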

[19] = Volume of distribution at steady state in Wistar rat at 1 mg/kg, iv; assay type: ADME, organism-based; design: dose 1 mg/kg, route intravenous; conditions: in vivo, read-out: Vdss; procedure, shortened: as §2
[20] = AUC (0 to 24 hrs) in Wistar rat at 10 mg/kg, po; assay type: ADME, organism-based; design: time < 24 hr, dose 10 mg/kg, route oral; conditions: plasma
[21] = Tmax in Wistar rat at 10 mg/kg, po; assay type: ADME, organism-based; design: dose 10 mg/kg, route oral; conditions: in vivo; procedure, shortened: as §3
[22] = Cmax in Wistar rat at 10 mg/kg, po; assay type: ADME, organism-based; design: dose 10 mg/kg, route oral; conditions: in vivo; procedure, shortened: as §3
[23] = Intrinsic clearance in Wistar rat hepatocytes assessed per 10^6 cells at 1 uM by LC-MS/MS analysis; assay type: ADME, cell-based, Hepatocyte; conditions: read-out: CLH
Procedure, shortened: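 Male rat hepatocytes from two-step collagenase perfusion (viability ≥85%), plated at 5.0 × 10^5 viable cells/mL on collagen and preincubated ~3 h at 37 °C, 5% CO2. Compound at 1 µM final. Duplicate wells sampled at 0–24 h with methanol/0.3% SDS. LC-MS-MS (MRM). CLint from initial first-order disappearance rates.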

Sphingosine 1-phosphate receptor 1, sequence (P21453 whole entry): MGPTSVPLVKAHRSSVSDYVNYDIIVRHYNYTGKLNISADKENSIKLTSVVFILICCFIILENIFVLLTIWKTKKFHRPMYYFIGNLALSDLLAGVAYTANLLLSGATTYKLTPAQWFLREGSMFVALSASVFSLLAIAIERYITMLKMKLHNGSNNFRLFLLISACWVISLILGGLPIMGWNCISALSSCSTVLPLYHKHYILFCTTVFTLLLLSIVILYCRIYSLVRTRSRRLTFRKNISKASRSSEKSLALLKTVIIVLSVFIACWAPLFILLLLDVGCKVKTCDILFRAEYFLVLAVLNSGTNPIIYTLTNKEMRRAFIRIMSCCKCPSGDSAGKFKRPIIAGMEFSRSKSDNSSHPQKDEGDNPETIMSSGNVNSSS
Sphingosine 1-phosphate receptor 3, sequence (Q99500 whole entry): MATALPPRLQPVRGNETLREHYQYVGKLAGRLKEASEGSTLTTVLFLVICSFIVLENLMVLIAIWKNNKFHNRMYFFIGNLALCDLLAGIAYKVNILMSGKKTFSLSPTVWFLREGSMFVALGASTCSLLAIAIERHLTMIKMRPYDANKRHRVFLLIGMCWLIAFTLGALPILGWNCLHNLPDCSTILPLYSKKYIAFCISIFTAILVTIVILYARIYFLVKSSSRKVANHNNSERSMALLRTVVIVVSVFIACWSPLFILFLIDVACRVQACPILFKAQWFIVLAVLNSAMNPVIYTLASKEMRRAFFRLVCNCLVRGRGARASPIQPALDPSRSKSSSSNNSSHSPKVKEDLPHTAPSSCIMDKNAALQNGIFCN

Row | pEC50 [1] | pEC50 [6] | concentration at 6 h [11] [ng/mL] | concentration at 3 h [12] [ng/mL] | concentration at 24 h [14] [ng/mL] | SMILES | % change in blood lymphocyte count from predose (Rattus norvegicus [3]) [%] | Activity (Rattus norvegicus [4]) [%] | Activity (Rattus norvegicus [5]) | Activity (Rattus norvegicus [7]) | other results
1 | 8.80 | 7.82 |  |  |  | Cc1cc(-c2noc(-c3sc(C)c4c3CCC(C)(C)C4)n2)cc(C)c1OCC(O)CNC(=O)CO (racemic) | -77 | -73 | -73% | -70% | Activity (Rattus norvegicus [2]): -7%
2 | 8.82 | 6.28 |  |  |  | Cc1cc(-c2noc(-c3scc(CC(C)C)c3C)n2)cc(C)c1OCC(O)CNC(=O)CO (racemic) | -80 |  | -79% | -72% | Activity (Rattus norvegicus [8]): -79%; Activity (Rattus norvegicus [9]): -67%; Activity (Rattus norvegicus [10]): -27%
3 | 9.22 | 6.61 | 680 | 1010 | 23 | Cc1cc(-c2noc(-c3ccc(CC(C)C)s3)n2)cc(C)c1OCC(O)CNC(=O)CO (racemic) | -66 | 14 | -79% | -75% | Activity (Rattus norvegicus [13]): Dose-dependent effect
4 | 8.37 | 5.73 | 190 | 490 | < 2 | CCc1ccc(-c2nc(-c3cc(C)c(OCC(O)CNC(=O)CO)c(C)c3)no2)s1 (racemic) |  |  |  |  | 
5 | 9.22 | 6.85 | 10 | 32 | < 1.5 | CCc1cc(CCC(=O)c2sc(CC)c3c2CCC(C)(C)C3)cc(C)c1OCC(O)CNC(=O)CO (racemic) |  |  | Active | Active | microsomal CLint at 1 µM [15]: > 1250 µL/min/mg; clearance (Rattus norvegicus [16]): 46 mL/min/kg; half-life [17]: 1.7 h; bioavailability [18]: 8%; Vd [19]: 2.8 L/kg; AUC(0-t) at 24 h [20]: 276 ng·h/mL; Tmax [21]: 0.5 h; Cmax [22]: 141 ng/mL; hepatocyte CLint at 1 µM [23]: 107 µL/min/1e6 cells
